Experimental data published in ChEMBL document CHEMBL1208768, “Synthesis, selective anti-Helicobacter pylori activity, and cytotoxicity of novel N-substituted-2-oxo-2H-1-benzopyran-3-carboxamides” (Bioorg Med Chem Lett, 2010).
≈ marks a conversion by molar mass, not a printed value. Calls of active or inactive are those of the source. The calls are words filed in the database; no cut-off is given here.

What was measured:
Helicobacter pylori [1] = assay: Antibacterial activity against metronidazole-resistant Helicobacter pylori isolate 8 after 72 hrs by agar dilution method; assay type: functional; conditions: isolate 8, 72 h
Method in brief: (§1)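 H. pylori clinical isolates (ATCC 43504 control each session) stored at -80 °C and subcultured twice on Columbia agar with 10% horse serum and 0.25% yeast extract. Suspensions of 0.5 McFarland were spotted by Steer's replicator at about 5 × 10⁵ CFU/spot onto agar with twofold compound dilutions. Plates were incubated 72 h at 37 °C in 10% CO₂. MIC was the lowest concentration without visible growth.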

Helicobacter pylori [2] = assay: Antibacterial activity against metronidazole-resistant Helicobacter pylori NCTC 11637 after 72 hrs by agar dilution method; assay type: functional; conditions: NCTC 11637, 72 h; method in brief: as §1
Enterobacter = assay: Antibacterial activity against Enterobacter after 18 to 22 hrs by broth microdilution method; assay type: functional
Method in brief: (§2)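 Clinical respiratory-tract isolates from patients, subcultured for purity and identified conventionally. Broth microdilution per NCCLS in Mueller–Hinton II broth; each plate had growth controls (bacteria, no compound) and medium-only controls. Incubation 18–22 h at 35 °C. MIC taken as the lowest concentration giving complete growth inhibition by unaided eye.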

Staphylococcus hominis = assay: Antibacterial activity against Staphylococcus hominis after 18 to 22 hrs by broth microdilution method; assay type: functional; method in brief: as §2
Proteus vulgaris = assay: Antibacterial activity against Proteus vulgaris after 18 to 22 hrs by broth microdilution method; assay type: functional; method in brief: as §2
Helicobacter pylori [3] = assay: Antibacterial activity against metronidazole-resistant Helicobacter pylori isolate 18 after 72 hrs by agar dilution method; assay type: functional; conditions: isolate 18, 72 h; method in brief: as §1
Staphylococcus aureus = assay: Antibacterial activity against Staphylococcus aureus after 18 to 22 hrs by broth microdilution method; assay type: functional; method in brief: as §2
[4] = system: Staphylococcus haemolyticus; assay: Antibacterial activity against Staphylococcus haemolyticus after 18 to 22 hrs by broth microdilution method; assay type: functional; method in brief: as §2
Klebsiella aerogenes = assay: Antibacterial activity against Enterobacter aerogenes after 18 to 22 hrs by broth microdilution method; assay type: functional; method in brief: as §2
[Candida] sake = Antifungal activity against Candida sake after 24 hrs by broth microdilution method; assay type: functional; conditions: Fermentozyma sake
Method in brief: (§3)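 Candida isolates from respiratory-tract specimens, tested by NCCLS broth microdilution in Sabouraud dextrose broth. Serial compound dilutions inoculated to 10³/mL, with fungus-only and medium-only controls. Incubated 24 h at 37 °C. MIC was the lowest concentration with complete visible growth inhibition.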

Helicobacter pylori [5] = assay: Antibacterial activity against Helicobacter pylori ATCC 43504 clinical isolates after 72 hrs by agar dilution method; assay type: functional; conditions: ATCC 43504, 72 h
Method in brief: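 Agar dilution per NCCLS. Twenty clinical strains from duodenal ulcer or gastritis patients, with ATCC 43504 as control in each session, were subcultured twice on Columbia agar plus 10% horse serum and 0.25% yeast extract (72 h, 37 °C, 10% CO₂). Inoculum of 0.5 McFarland in Wilkins Chalgren broth, about 5 × 10⁵ CFU/spot by Steer's replicator. Plates held twofold compound dilutions down to 0.0039 µg/mL and were incubated 72 h at 37 °C, 10% CO₂. MIC was the lowest concentration inhibiting visible growth.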

Klebsiella oxytoca = assay: Antibacterial activity against Klebsiella oxytoca after 18 to 22 hrs by broth microdilution method; assay type: functional; method in brief: as §2
Helicobacter pylori [6] = assay: Antibacterial activity against metronidazole-resistant Helicobacter pylori isolate 1 after 72 hrs by agar dilution method; assay type: functional; conditions: isolate 1, 72 h; method in brief: as §1
[7] = system: Staphylococcus epidermidis; assay: Antibacterial activity against Staphylococcus epidermidis after 18 to 22 hrs by broth microdilution method; assay type: functional; method in brief: as §2
Escherichia coli = assay: Antibacterial activity against Escherichia coli after 18 to 22 hrs by broth microdilution method; assay type: functional; method in brief: as §2
Helicobacter pylori [8] = assay: Antibacterial activity against metronidazole-resistant Helicobacter pylori isolate 20 after 72 hrs by agar dilution method; assay type: functional; conditions: isolate 20, 72 h; method in brief: as §1
Pichia kudriavzevii = assay: Antifungal activity against Candida krusei after 24 hrs by broth microdilution method; assay type: functional; method in brief: as §3
Candida albicans = assay: Antifungal activity against Candida albicans after 24 hrs by broth microdilution method; assay type: functional; method in brief: as §3
AGS [9] = assay: Antiinflammatory activity in human AGS cells assessed as inhibition of IL-8 production at 5 ug/mL after 24 hrs; assay type: functional, cell-based
Method in brief: (§4)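 AGS gastric adenocarcinoma cells were grown in F-12K with 10% FBS. They were seeded at 1 × 10⁵/mL for 24 h, preincubated 1 h with compound at 5 or 0.5 µg/mL, then exposed to H. pylori.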

Enterococcus faecalis = assay: Antibacterial activity against Streptococcus faecalis after 18 to 22 hrs by broth microdilution method; assay type: functional; method in brief: as §2
Klebsiella pneumoniae = assay: Antibacterial activity against Klebsiella pneumoniae after 18 to 22 hrs by broth microdilution method; assay type: functional; method in brief: as §2
AGS [10] = assay: Antiinflammatory activity in human AGS cells assessed as inhibition of IL-8 production at 0.5 ug/mL after 24 hrs; assay type: functional, cell-based; method in brief: as §4
Citrobacter freundii = assay: Antibacterial activity against Citrobacter freundii after 18 to 22 hrs by broth microdilution method; assay type: functional; method in brief: as §2

Structure (SMILES)	MIC (Helicobacter pylori [1]) [µg/mL]	MIC (Helicobacter pylori [2]) [µg/mL]	MIC (Enterobacter) [µg/mL]	MIC (Staphylococcus hominis) [µg/mL]	MIC (Proteus vulgaris) [µg/mL]	MIC (Helicobacter pylori [3]) [µg/mL]	MIC (Staphylococcus aureus) [µg/mL]	MIC [4] [µg/mL]	MIC (Klebsiella aerogenes) [µg/mL]	MIC ([Candida] sake) [µg/mL]	MIC50 (Helicobacter pylori [5]) [µg/mL]	MIC90 (Helicobacter pylori [5]) [µg/mL]	MIC (Klebsiella oxytoca) [µg/mL]	MIC (Helicobacter pylori [6]) [µg/mL]	MIC [7] [µg/mL]	MIC (Escherichia coli) [µg/mL]	MIC (Helicobacter pylori [8]) [µg/mL]	MIC (Pichia kudriavzevii) [µg/mL]	MIC (Candida albicans) [µg/mL]	inhibition (AGS [9])	further results
O=C(O)c1ccc(NC(=O)c2cc3cc(Br)cc(Cl)c3oc2=O)cc1	32 (≈ 75.7 µM)	32 (≈ 75.7 µM)	> 128	> 128	> 128	16 (≈ 37.9 µM)	> 128	> 128	> 128	> 128	8 (≈ 18.9 µM)	32 (≈ 75.7 µM)	> 128	16 (≈ 37.9 µM)	> 128	> 128	32 (≈ 75.7 µM)	> 128	> 128	inactive	MIC (Enterococcus faecalis): > 128 µg/mL; MIC (Klebsiella pneumoniae): > 128 µg/mL; inhibition (AGS [10]): inactive; MIC (Citrobacter freundii): > 128 µg/mL
COc1ccc2cc(C(=O)Nc3ccc(C(=O)O)cc3)c(=O)oc2c1	> 128	> 128	> 128	> 128	> 128	> 128	> 128	> 128	> 128	> 128	> 128	> 128	> 128	> 128	> 128	> 128	> 128	> 128	> 128	inactive	MIC (Enterococcus faecalis): > 128 µg/mL; MIC (Klebsiella pneumoniae): > 128 µg/mL; inhibition (AGS [10]): inactive; MIC (Citrobacter freundii): > 128 µg/mL
O=C(O)c1ccc(NC(=O)c2cc3cc(O)ccc3oc2=O)cc1	16 (≈ 49.2 µM)	16 (≈ 49.2 µM)	> 128	> 128	> 128	16 (≈ 49.2 µM)	> 128	> 128	> 128	> 128	16 (≈ 49.2 µM)	> 128	> 128	4 (≈ 12.3 µM)	> 128	> 128	4 (≈ 12.3 µM)	> 128	> 128	inactive	MIC (Enterococcus faecalis): > 128 µg/mL; MIC (Klebsiella pneumoniae): > 128 µg/mL; inhibition (AGS [10]): inactive; MIC (Citrobacter freundii): > 128 µg/mL
CCOC(=O)N1CCC(NC(=O)c2cc3cc(Br)ccc3oc2=O)CC1	64 (≈ 151 µM)	64 (≈ 151 µM)	> 128	> 128	> 128	32 (≈ 75.6 µM)	> 128	> 128	> 128	> 128	64 (≈ 151 µM)	64 (≈ 151 µM)	> 128	32 (≈ 75.6 µM)	> 128	> 128	32 (≈ 75.6 µM)	> 128	> 128	inactive	MIC (Enterococcus faecalis): > 128 µg/mL; MIC (Klebsiella pneumoniae): > 128 µg/mL; inhibition (AGS [10]): inactive; MIC (Citrobacter freundii): > 128 µg/mL
CCOC(=O)c1ccc(NC(=O)c2cc3cc(Br)cc(Br)c3oc2=O)cc1	64 (≈ 129 µM)	64 (≈ 129 µM)	> 128	> 128	> 128	64 (≈ 129 µM)	> 128	> 128	> 128	> 128	64 (≈ 129 µM)	64 (≈ 129 µM)	> 128	64 (≈ 129 µM)	> 128	> 128	64 (≈ 129 µM)	> 128	> 128	inactive	MIC (Enterococcus faecalis): > 128 µg/mL; MIC (Klebsiella pneumoniae): > 128 µg/mL; inhibition (AGS [10]): inactive; MIC (Citrobacter freundii): > 128 µg/mL
O=C(O)c1ccc(NC(=O)c2cc3cc([N+](=O)[O-])ccc3oc2=O)cc1	64 (≈ 181 µM)	128 (≈ 361 µM)	> 128	> 128	> 128	128 (≈ 361 µM)	> 128	> 128	> 128	> 128	128 (≈ 361 µM)	128 (≈ 361 µM)	> 128	128 (≈ 361 µM)	> 128	> 128	64 (≈ 181 µM)	> 128	> 128	inactive	MIC (Enterococcus faecalis): > 128 µg/mL; MIC (Klebsiella pneumoniae): > 128 µg/mL; inhibition (AGS [10]): inactive; MIC (Citrobacter freundii): > 128 µg/mL
O=C(O)c1ccc(NC(=O)c2cc3cccc(O)c3oc2=O)cc1	> 128	4 (≈ 12.3 µM)	> 128	> 128	> 128	> 128	> 128	> 128	> 128	> 128	> 128	> 128	> 128	> 128	> 128	> 128	> 128	> 128	> 128	inactive	MIC (Enterococcus faecalis): > 128 µg/mL; MIC (Klebsiella pneumoniae): > 128 µg/mL; inhibition (AGS [10]): inactive; MIC (Citrobacter freundii): > 128 µg/mL
Cc1ncc([N+](=O)[O-])n1CCO [METRONIDAZOLE]	64 (≈ 374 µM)	128 (≈ 748 µM)				128 (≈ 748 µM)					2 (≈ 11.7 µM)	128 (≈ 748 µM)		64 (≈ 374 µM)			128 (≈ 748 µM)				
